GASC1 inh: inhibitors of human demethylase GASC-1 KDM4C. inhibition, % at 12.5 µM. Q9H3R0. 96,000 compounds, 0.15% hits. AID 720574. GST-KDM4C 2-372, H3K9me3 peptide, LANCE TR-FRET;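 active = mean replicate inhibition above about 25%, with at least 55% of replicates also reaching it, limit read from the data, passing the limit was not always enough; inconclusive = only one of those two conditions met; inactive = neither condition met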
Target sequence (Q9H3R0 2-372 limits assumed): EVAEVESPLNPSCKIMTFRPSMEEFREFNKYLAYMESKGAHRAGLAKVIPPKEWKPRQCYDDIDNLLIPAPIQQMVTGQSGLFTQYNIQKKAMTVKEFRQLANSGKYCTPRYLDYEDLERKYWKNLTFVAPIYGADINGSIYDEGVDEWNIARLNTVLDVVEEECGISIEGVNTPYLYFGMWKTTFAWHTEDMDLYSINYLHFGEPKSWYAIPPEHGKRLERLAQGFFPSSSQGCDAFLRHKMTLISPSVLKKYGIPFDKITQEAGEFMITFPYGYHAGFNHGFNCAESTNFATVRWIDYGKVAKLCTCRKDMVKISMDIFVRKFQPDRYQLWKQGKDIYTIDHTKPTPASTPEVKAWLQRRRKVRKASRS
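System: N-terminal GST-fused human GASC-1 (KDM4C) fragment, residues 2-372; amount: enzyme final amount 10 nM; incubation: reaction 30 min RT, detection step 1 h RT; medium: HEPES buffer, pH 7.5, plus ascorbate; technique: LANCE TR-FRET, Eu antibody, ULight-streptavidin, EDTA, ex 340 nm, em 618/671 nm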
IDH1 mut inh: IDH1 R132H (human) inhibition; O75874; IDH1 R132H reductase, diaphorase/resazurin fluorescence, 60 min; inhibition, % at 10 µM; 70,000 compounds, 0.18% hits; AID 624101; in the data active = inhibition above about 34%; inconclusive = no clear call, values can overlap the other calls; inactive = below about 11%;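 also: 0% = DMSO and 100% = no enzyme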
T cruzi growth-1: blocks T. cruzi growth in NIH3T3 culture | 77,000 compounds, 5.9% hits | inhibition, % at 8.34 µM | T. cruzi beta-gal in NIH3T3, GalScreen luminescence, 90 h;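 active = mean inhibition above about 93%, with at least 55% of replicates each passing it, limit read from the data, passing the limit was not always enough; inconclusive = only one of those two conditions holds; inactive = neither condition holds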
T cruzi growth-2: blocks T. cruzi growth in NIH3T3 host cells; shares compounds with T cruzi growth-1; T. cruzi beta-gal in NIH3T3, GalScreen luminescence, 90 h; inhibition, % at 8.35 µM; 5,600 compounds, 72% hits;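 active = mean replicate inhibition above about 95% and at least 55% of replicates individually reaching it, limit read from the data; inconclusive = only one of the two criteria is met; inactive = neither criterion is met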
T cruzi growth-3: Trypanosoma cruzi proliferation inhibition. shares compounds with T cruzi growth-1. T. cruzi beta-gal in NIH3T3, GalScreen luminescence, 90 h. inhibition, % at 2.09 µM. 5,600 compounds, 21% hits. AID 651740;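 active = mean inhibition above about 95%, with at least 55% of replicates also reaching it, limit read from the data; inconclusive = meets just one of the two conditions; inactive = meets neither condition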;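 also: plate controls were neutral control median for no effect and positive control median for full effect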
NIH3T3 tox: NIH/3T3 (mouse) viability loss; shares compounds with T cruzi growth-1; NIH/3T3 viability, CellTiter-Glo ATP luminescence, 90 h; cytotoxicity (signal decrease), % at 8.35 µM; 5,600 compounds, 14% hits; AID 651742;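 active = mean signal decrease across replicates above about 35% based on untreated-well scatter, with enough replicates individually passing, limit read from the data; inconclusive = no rule stated though some were filed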;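 also: 0% = median of neutral control wells and 100% = median of positive control wells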
NIH3T3 tox 2: cytotoxicity in mouse NIH/3T3 fibroblasts | shares compounds with T cruzi growth-1 | NIH/3T3 viability, CellTiter-Glo ATP luminescence, 90 h | inhibition, % at 24.9 µM | 5,600 compounds, 56% hits | AID 651744;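 active = mean loss of cell viability signal at or above a set limit, and enough replicates individually reaching it; inconclusive = meets only the mean limit or only the replicate share; inactive = meets neither condition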;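 also: 0% = median of neutral control wells and 100% = median of positive control wells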
* hit, by the source's call; ? = inconclusive; . = not tested or not shown. The sample as a whole holds a higher share of hits than the screen did.

SMILES	GASC1 inh	IDH1 mut inh	T cruzi growth-1	T cruzi growth-2	T cruzi growth-3	NIH3T3 tox	NIH3T3 tox 2
C[C@@H]1CCCCO[C@@H](CN(C)S(=O)(=O)c2ccc(Cl)cc2)[C@@H](C)CN([C@@H](C)CO)C(=O)c2cc(NS(=O)(=O)c3ccc(Cl)cc3)ccc2O1	0	.	79	.	.	.	.
O=C(Nc1ccc(S(=O)(=O)Nc2ccccn2)cc1)c1cc2ccccc2oc1=O	.	0	.	.	.	.	.
C[C@@H]1CCCCO[C@@H](CN(C)Cc2ccc(Cl)c(Cl)c2)[C@H](C)CN([C@H](C)CO)C(=O)c2cc(NC(=O)CCC(F)(F)F)ccc2O1	0	-1	?	92	104*	-3	103*
O=C(C[C@H]1C[C@@H]2c3cc(NC(=O)Nc4ccc(C(F)(F)F)cc4)ccc3O[C@@H]2[C@@H](CO)O1)NCc1cc(F)ccc1F	12	0	156*	81	11	9	-4
O=C(CSc1nc2ccccc2c(=O)[nH]1)Nc1ccccc1Cl	.	0	.	.	.	.	.
Cc1cccc(S(=O)(=O)N2CC[C@@H]3[C@H]2c2cc(Br)ccc2N(C)[C@H]3CO)c1	-2	.	74	.	.	.	.
C[C@H](CO)N1C[C@H](C)[C@H](CN(C)C(=O)NC2CCCCC2)Oc2cc(/C=C/c3ccccc3)ccc2S1(=O)=O	-2	.	.	.	.	.	.
C[C@@H]1CCCCO[C@@H](CN(C)C(=O)Nc2ccc(C(F)(F)F)cc2)[C@H](C)CN([C@H](C)CO)C(=O)c2cc(NC(=O)Cc3ccccc3)ccc2O1	-1	.	?	106*	104*	-20	16
COc1ccc(C2OC(c3ccc(S(=O)(=O)N4CCCCC4)cc3)=NN2C(C)=O)cc1 (centres undefined)	.	-1	.	.	.	.	.
C[C@@H]1CN([C@@H](C)CO)S(=O)(=O)c2ccc(C#Cc3ccc(F)cc3)cc2O[C@H]1CN(C)C	-4	-2	-46	.	.	.	.
COc1cccc(S(=O)(=O)N(C)C[C@@H]2Oc3ncc(C#Cc4ccc(OC)c(OC)c4)cc3C(=O)N([C@H](C)CO)C[C@@H]2C)c1	-3	1	60	.	.	.	.
CCc1nc(SCC(=O)Nc2c(Cl)cccc2Cl)c(C#N)c(C(F)(F)F)c1C	.	4	.	.	.	.	.
C[C@@H]1CN([C@H](C)CO)S(=O)(=O)c2ccc(-c3ccncc3)cc2O[C@@H]1CN(C)Cc1ccc(Oc2ccccc2)cc1	-2	0	116*	99*	107*	84*	89*
COc1ccc(NC(=O)N2CCCCN3[C@H](CO)[C@@H](c4ccc(C#Cc5ccccc5)cc4)[C@@H]3C2)cc1	.	.	112*	91	95	37*	104*
Cc1cccc(C)c1N(CC(=O)Nc1ccc(Br)cc1)S(C)(=O)=O	.	1	.	.	.	.	.
COc1ccc(C#Cc2ccc([C@H]3[C@H](CO)N4CCCCN(S(=O)(=O)c5ccccc5)C[C@@H]34)cc2)cc1	1	.	54	.	.	.	.
CCn1c(SCC(=O)Nc2ccc(Br)cc2F)nnc1-c1ccccc1Cl	.	0	.	.	.	.	.
C[C@@H]1CN([C@H](C)CO)C(=O)c2cc(NC(=O)C3CCCCC3)ccc2O[C@@H](C)CCCCO[C@@H]1CN(C)S(=O)(=O)c1ccc(Cl)cc1	0	1	102*	104*	69	10	20
CN(C)CC(=O)N1[C@@H](C#N)[C@@H](c2ccc(C#CC3CCCCC3)cc2)[C@@H]1CO	4	.	42	.	.	.	.
C[C@H]1CN([C@@H](C)CO)C(=O)Cc2cc(NC(=O)C3CCCCC3)ccc2O[C@@H]1CN(C)Cc1ccc(-c2ccccc2)cc1	-1	0	99*	104*	71	-6	14
CN1[C@@H]2c3ccc(-c4ccccc4)c(=O)n3C[C@@H]2[C@@H](CO)[C@@H]1C(=O)Nc1ccccc1	4	.	101*	92	16	4	18
C[C@H](CO)N1C[C@H](C)[C@@H](CN(C)Cc2ccc(Cl)c(Cl)c2)Oc2ccc(NC(=O)Cc3cn(C)c4ccccc34)cc2C1=O	-1	3	80	.	.	.	.
O=C1CSC(C23CC4CC(CC(C4)C2)C3)N1 (centres undefined)	.	1	.	.	.	.	.
Cc1cccc(N2C(=O)CC(SCC(=O)Nc3ccccc3)C2=O)c1 (centres undefined)	.	0	.	.	.	.	.
C[C@@H]1CN([C@@H](C)CO)S(=O)(=O)c2ccc(C#CCN(C)C)cc2O[C@H]1CN(C)Cc1ccccc1	1	0	109*	105*	98*	32	104*
SMILES	GASC1 inh	IDH1 mut inh	T cruzi growth-1	T cruzi growth-2	T cruzi growth-3	NIH3T3 tox	NIH3T3 tox 2
C[C@@H]1CCCCO[C@H](CN(C)Cc2ccc(Cl)c(Cl)c2)[C@H](C)CN([C@@H](C)CO)C(=O)c2cc(NC(=O)Nc3ccc(F)cc3)ccc2O1	1	1	106*	99*	110*	8	?
CCS(=O)(=O)N1CCCCN2[C@H](C1)[C@H](c1ccc(-c3ccccc3)cc1)[C@@H]2CO	0	.	20	.	.	.	.
CC1C(=O)C(=O)[C@@H]2O[C@@H]2C1=O (some centres undefined)	.	0	.	.	.	.	.
COc1ccccc1-c1ccc([C@H]2[C@H](CO)N3CCCCN(C(=O)CN4CCOCC4)C[C@@H]23)cc1	1	.	100*	79	40	19	31*
CN1CCCCN2[C@H](CO)[C@@H](c3ccc(C#Cc4ccccc4F)cc3)[C@@H]2C1	-2	.	82	.	.	.	.
C[C@H](CO)N1C[C@H](C)[C@@H](CN(C)C(=O)NC2CCCC2)Oc2cc(C#Cc3ccc(F)cc3)ccc2S1(=O)=O	0	0	60	.	.	.	.
Cc1ccc(-c2ccc3c(c2)O[C@@H](CN(C)Cc2cccnc2)[C@H](C)CN([C@@H](C)CO)S3(=O)=O)cc1	-2	.	117*	98*	96*	51*	100*
Cc1sc2ncnc(SCC(=O)Nc3ccccc3[N+](=O)[O-])c2c1C	.	-1	.	.	.	.	.
CCc1cc2c(=O)n(-c3ccccc3)c(SCC(=O)Nc3ccc([N+](=O)[O-])cc3)nc2s1	.	0	.	.	.	.	.
COc1cc(/C=C/C(=O)OC2C(COC(=O)c3cc(OC)c(OC)c(OC)c3)OC(OC3(CO)OC(CO)C(O)C3O)C(O)C2O)cc(OC)c1OC (centres undefined)	.	0	.	.	.	.	.
CCc1ccc(N2C(=S)N(C(=O)c3cccs3)C3CC2(C)Oc2ccccc23)cc1 (centres undefined)	.	0	.	.	.	.	.
C[C@@H]1CCCCO[C@H](CN(C)C(=O)Nc2cccc3ccccc23)[C@H](C)CN([C@H](C)CO)C(=O)c2cc(NS(=O)(=O)c3ccc(F)cc3)ccc2O1	11	.	105*	106*	73	9	5
COc1cccc(NC(=O)Cn2cnc3ccccc3c2=O)c1	.	0	.	.	.	.	.
COC(=O)c1ccccc1NC(=O)Cn1nnc(-c2ccc(SC)cc2)n1	.	0	.	.	.	.	.
Cc1cc(SCC(=O)Nc2sc3c(c2C#N)CCCC3)nc2ccccc12	.	1	.	.	.	.	.
C[C@@H]1CCCCO[C@H](CN(C)Cc2ccncc2)[C@H](C)CN([C@H](C)CO)C(=O)c2cc(NC(=O)CCC(F)(F)F)ccc2O1	8	8	96*	44	0	-5	10
COc1cccc(C#Cc2ccc3c(c2)O[C@H](CN(C)C(C)=O)[C@H](C)CN([C@@H](C)CO)S3(=O)=O)c1	0	2	50	.	.	.	.
O=C(Nc1ccc(I)cc1C(=O)NCC1CCCO1)c1ccco1 (centres undefined)	.	0	.	.	.	.	.
COCCNc1ncnc2c1oc1ccccc12	.	0	.	.	.	.	.
CCCCN1C(=O)NC(C(F)(F)F)(C(F)(F)F)C2=C1CC(C)(C)CC2=O	.	-1	.	.	.	.	.

Source: PubChem
